In ChEMBL document CHEMBL1165887, “Structure-activity relationships of monomeric C2-aryl pyrrolo[2,1-c][1,4]benzodiazepine (PBD) antitumor agents” (J Med Chem, 2010):
Active and inactive are the calls of the source. The calls are words filed in the database; no cut-off is given here.

What was measured:
[1] = Growth inhibition of human NCI60 cells after 48 hrs by SRB assay; assay type: functional; conditions: NCI60, 48 h; for CC50: read-out: LC50 (the source's name)
[2] = test system: Calf thymus DNA; test: Binding affinity to calf thymus DNA assessed as change in melting temperature after 4 hrs; assay type: nucleic-acid assay; conditions: Bos taurus
Procedure, shortened: (§1)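 Calf thymus DNA at a fixed 100 μM (DNAp, 50 μM bp) in pH 7.00 buffer of 10 mM NaH₂PO₄/Na₂HPO₄ and 1 mM Na₂EDTA, 1:5 ligand/DNAp ratio, DMSO ≤0.3% v/v. Mixture kept at 37 °C for the stated time, then melted while absorbance at 260 nm was monitored. Tm taken at the midpoint of the normalized profile; ΔTm = Tm(DNA+ligand) − Tm(DNA), corrected for DMSO; mean of at least three runs.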

[3] = test system: Calf thymus DNA; test: Binding affinity to calf thymus DNA assessed as change in melting temperature after 18 hrs; assay type: nucleic-acid assay; conditions: Bos taurus; procedure, shortened: as §1
[4] = test system: K562; test: Cytotoxicity against human K562 cells after 96 hrs by alamar blue assay; assay type: functional, cell-based; conditions: K562, 96 h
Procedure, shortened: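 K562 cells kept in RPMI with 10% fetal calf serum and 2 mM glutamine, seeded at 10⁴ cells/mL. Compounds serially diluted in DMSO and added in triplicate; exposure 96 h at 37 °C, 5% CO₂. Alamar Blue (1 μM final) then added for a further 4 h; read by fluorescence emission at 580-620 nm.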

[5] = test system: HCT-116; test: Antitumor activity against human HCT116 cells xenografted in nu/nu BALB/c mouse assessed as delay in tumor growth at 300 ug/kg, iv; assay type: functional, cell-based
Procedure, shortened: (§2)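 Female nu/nu-BALB/c athymic nude mice bearing subcutaneous flank HCT 116 xenografts (10⁷ cells), dosed once intravenously at 300 μg/kg in 1% DMSO/saline once tumours reached 50-100 mm³; vehicle-only controls. Tumours measured by calliper 3 times a week (width² × length/2), expressed as volume relative to day 1. Body weight monitored daily over 12 days as % change from day 1.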

[6] = test system: Mus musculus; test: Toxicity in human HCT116 xenografter nu/nu BALB/c mouse assessed as change in body weight at 300 ug/kg, iv; assay type: organism-based; conditions: in vivo, 0.3 mg/kg; procedure, shortened: as §2

Row | SMILES | GI50 [1] [nM] | TGI [1] [nM] | CC50 [1] [nM] | ΔTm [2] [°C] | ΔTm [3] [°C] | IC50 [4] [nM] | Activity [5] | Activity [6]
1 | C=Cc1ccc(C2=CN3C(=O)c4cc(OC)c(OC)cc4N=C[C@@H]3C2)cc1 | 5 | 10 | 620 | 9 | 9.2 | 69 | – | –
2 | COc1cc2c(cc1OC)C(=O)N1C=C(c3ccc4ccccc4c3)C[C@H]1C=N2 | 0.6 | 15 | 400 | 15.4 | 15.7 | 45.4 | – | –
3 | COc1cc2c(cc1OC)C(=O)N1C=C(c3ccc4ncccc4c3)C[C@H]1C=N2 | 0.4 | 4 | 190 | 19.9 | 20.5 | 1.4 | Active | Non-toxic
4 | COc1cc2c(cc1OC)C(=O)N1C=C(c3ccc(C(C)C)cc3)C[C@H]1C=N2 | 4 | 60 | 4460 | 6.7 | 6.9 | 115 | – | –
5 | COc1cc2c(cc1OC)C(=O)N1C=C(c3cnc4ccccc4c3)C[C@H]1C=N2 | 0.1 | 1 | 180 | 18.1 | 18.2 | 8.9 | – | –
6 | COc1cc2c(cc1OC)C(=O)N1C=C(c3ccc(C(F)(F)F)cc3)C[C@H]1C=N2 | 4 | 30 | 1660 | 11.7 | 11.9 | 24.3 | – | –
7 | COc1cc2c(cc1OC)C(=O)N1C=C(c3ccccc3)C[C@H]1C=N2 | 2 | 40 | 5130 | 10.6 | 10.8 | 2.5 | – | –
8 | COc1cc2c(cc1OC)C(=O)N1C=C(c3ccc(N(C)C)cc3)C[C@H]1C=N2 | 3 | 40 | 3230 | 7.6 | 8 | 32.1 | – | –
9 | C/C=C/C1=CN2C(=O)c3cc(O[C@@H]4O[C@@H](C)[C@H](NC)[C@@](C)(O)[C@H]4O)c(C)c(O)c3N[C@H](O)[C@@H]2C1 [SIBIROMYCIN] | 33 | 850 | 16700 | 16 | 16.3 | 1.4 | – | –
10 | CO[C@H]1Nc2c(ccc(C)c2O)C(=O)N2C=C(/C=C/C(N)=O)C[C@@H]12 [ANTHRAMYCIN METHYL ETHER] | 13 | 1580 | 24500 | 11.2 | 13 | 8 | – | –
11 | COc1cc2c(cc1OC)C(=O)N1C=C(c3ccc(Oc4ccccc4)cc3)C[C@H]1C=N2 | 3 | 30 | 1260 | 11.9 | 12.1 | 51.1 | – | –
12 | COc1cc2c(cc1OC)C(=O)N1C=C(c3ccc(C)cc3)C[C@H]1C=N2 | 2 | 180 | 8900 | 9.8 | 10.1 | 0.28 | – | –
13 | CCc1ccc(C2=CN3C(=O)c4cc(OC)c(OC)cc4N=C[C@@H]3C2)cc1 | 1 | 70 | 4170 | 9.4 | 9.7 | 79.5 | – | –
14 | COc1ccc(C2=CN3C(=O)c4cc(OC)c(OC)cc4N=C[C@@H]3C2)cc1 | 1 | 150 | 910 | 10.5 | 10.6 | 4.9 | – | –
15 | COc1cc2c(cc1OC)C(=O)N1C=C(c3ccc4c(c3)OCO4)C[C@H]1C=N2 | 2 | 30 | 3630 | 10.3 | 10.3 | 0.47 | – | –
16 | COc1cc2c(cc1OC)C(=O)N1C=C(c3ccc(F)cc3)C[C@H]1C=N2 | 2 | 120 | 11200 | 10.4 | 10.6 | 1.6 | – | –

Row | SMILES | GI50 [1] [nM] | TGI [1] [nM] | CC50 [1] [nM] | ΔTm [2] [°C] | ΔTm [3] [°C] | IC50 [4] [nM] | Activity [5] | Activity [6]
17 | COc1cc2c(cc1OC)C(=O)N1C=C(c3ccc(C#N)cc3)C[C@H]1C=N2 | 3 | 150 | 7410 | 10.9 | 11 | 19.8 | – | –
18 | COc1cc2c(cc1OC)C(=O)N1C=C(c3c(C)cccc3C)C[C@H]1C=N2 | 851 | 3460 | 20900 | 0.5 | 0.5 | > 1000 | – | –
19 | COc1cc2c(cc1OC)C(=O)N1C=C(c3ccc(N)cc3)C[C@H]1C=N2 | 2 | 30 | 4790 | 6.2 | 6.5 | 14 | – | –
20 | COc1cc2c(cc1OC)C(=O)N1C=C(c3cccs3)C[C@H]1C=N2 | 10 | 150 | 740 | 12.7 | 13 | 1.1 | – | –
21 | COc1cc2c(cc1OC)C(=O)N1C=C(c3ccccc3C)C[C@H]1C=N2 | 12 | 250 | 10700 | 6.8 | 6.9 | 9.3 | – | –
22 | COc1cc2c(cc1OC)C(=O)N1C=C(c3ccc(Cl)cc3)C[C@H]1C=N2 | 2 | 70 | 4470 | 9.9 | 10.2 | 31.3 | – | –
23 | COc1cc2c(cc1OC)C(=O)N1C=C(c3ccc(-c4ccccc4)cc3)C[C@H]1C=N2 | 8 | 90 | 3630 | 8.1 | 8.4 | 19.6 | – | –
24 | COc1cc2c(cc1OC)C(=O)N1C=C(c3ccc(SC)cc3)C[C@H]1C=N2 | 5 | 20 | 1440 | 10.5 | 10.7 | 19 | – | –
25 | COc1cc2c(cc1OC)C(=O)N1C=C(c3ccc(NC(C)=O)cc3)C[C@H]1C=N2 | 6 | 200 | 11500 | – | – | 29.7 | – | –
26 | COc1cc2c(cc1OC)C(=O)N1C=C(c3cccc([N+](=O)[O-])c3)C[C@H]1C=N2 | 5 | 50 | 5620 | – | – | 58.1 | – | –
27 | COc1cc2c(cc1OC)C(=O)N1C=C(c3ccc(C=O)cc3)C[C@H]1C=N2 | 9 | 160 | 15100 | 10.6 | 10.8 | 26.3 | – | –
28 | COc1cc2c(cc1OC)C(=O)N1C=C(c3cccc4c3sc3ccccc34)C[C@H]1C=N2 | 25 | 220 | 5370 | – | – | 163 | – | –
29 | COc1cc2c(cc1OC)C(=O)N1C=C(c3cccc(C(=O)NCCN(C)C)c3)C[C@H]1C=N2 | 27 | 1860 | 10500 | – | – | 119 | – | –
30 | COc1cc2c(cc1OC)C(=O)N1C=C(c3ccc(C(C)(C)C)cc3)C[C@H]1C=N2 | 2 | 50 | 1940 | 9 | 9.2 | 47.8 | – | –
31 | COc1cccc(C2=CN3C(=O)c4cc(OC)c(OC)cc4N=C[C@@H]3C2)c1 | 11 | 60 | 4070 | 10.1 | 10.2 | 0.45 | – | –
